Assay results published in ChEMBL document CHEMBL2169772, “Discovery of (2S)-1-[4-(2-{6-amino-8-[(6-bromo-1,3-benzodioxol-5-yl)sulfanyl]-9H-purin-9-yl}ethyl)piperidin-1-yl]-2-hydroxypropan-1-one (MPC-3100), a purine-based Hsp90 inhibitor” (J Med Chem, 2012).

What was measured:
Mus musculus [1] = assay: Inhibition of HSP90 in mouse liver assessed as induction of HSP70 mRNA expression at 100 mg/kg, po after 6 hrs relative to control; assay type: functional
[2] = AUC in Swiss nude mouse at 100 mg/kg, po by LC-ESI-MS/MS method; assay type: ADME, organism-based; parameters: dose 100 mg/kg, route oral; settings: plasma
Procedure, shortened: (§1)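 Single oral gavage in mice, vehicle 40% Captisol in phosphate buffer. EDTA plasma from cardiac puncture. Acetonitrile precipitation with internal standard, then LC-ESI-MS/MS quantitation against a 10–10 000 ng/mL standard curve. Cmax and AUC by noncompartmental analysis.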

[3] = Cmax in Swiss nude mouse at 100 mg/kg, po by LC-ESI-MS/MS method; assay type: ADME, organism-based; parameters: dose 100 mg/kg, route oral; settings: in vivo; procedure, shortened: as §1
[4] = Oral bioavailability in Swiss nude mouse at 10 mg/kg by LC-ESI-MS/MS method; assay type: ADME, organism-based; settings: in vivo
Procedure, shortened: (§2)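 Mice dosed by oral gavage, vehicle DMA/PEG300/EtOH/H2O (3/40/12/45, v/v/v/v). Blood drawn by cardiac puncture into EDTA plasma. Three or five animals per time point. Plasma precipitated with acetonitrile plus internal standard. Quantified by LC-ESI-MS/MS against a 10–10 000 ng/mL standard curve with QC samples. Noncompartmental analysis.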

[5] = AUC in Swiss nude mouse at 10 mg/kg, po by LC-ESI-MS/MS method; assay type: ADME, organism-based; parameters: dose 10 mg/kg, route oral; settings: plasma; procedure, shortened: as §2
[6] = Cmax in Swiss nude mouse at 10 mg/kg, po by LC-ESI-MS/MS method; assay type: ADME, organism-based; parameters: dose 10 mg/kg, route oral; settings: in vivo; procedure, shortened: as §2
[7] = Tmax in Swiss nude mouse at 10 mg/kg, po by LC-ESI-MS/MS method; assay type: ADME, organism-based; parameters: dose 10 mg/kg, route oral; settings: in vivo; procedure, shortened: as §2
[8] = AUC in Swiss nude mouse at 2.5 mg/kg, iv by LC-ESI-MS/MS method; assay type: ADME, organism-based; parameters: dose 2.5 mg/kg, route intravenous; settings: plasma
Procedure, shortened: (§3)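 Intravenous dose in mice, vehicle DMA/PEG300/EtOH/H2O 3/40/12/45. Sampling at 5, 15, 30, 60, 120, 240, 480 and 720 min, three or five animals per time point. Cardiac-puncture EDTA plasma. Acetonitrile protein precipitation with internal standard, then LC-ESI-MS/MS (10–10 000 ng/mL curve). Parameters by noncompartmental fit.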

[9] = Half life in Swiss nude mouse at 2.5 mg/kg, iv by LC-ESI-MS/MS method; assay type: ADME, organism-based; parameters: dose 2.5 mg/kg, route intravenous; settings: in vivo; procedure, shortened: as §3
[10] = Volume of distribution in Swiss nude mouse at 2.5 mg/kg, iv by LC-ESI-MS/MS method; assay type: ADME, organism-based; parameters: dose 2.5 mg/kg, route intravenous; settings: in vivo; procedure, shortened: as §3
Mus musculus [11] = assay: Hepatic clearance in Swiss nude mouse at 2.5 mg/kg, iv by LC-ESI-MS/MS method; assay type: ADME, organism-based, Liver; parameters: dose 2.5 mg/kg, route intravenous; settings: in vivo; procedure, shortened: as §3
[12] = (§4) Metabolic stability in human liver microsomes assessed as percent of residual drug in presence of NADPH incubated for 40 mins by LC-ESI-MS/MS method; assay type: ADME, Microsome; settings: liver microsomes, read-out: Stability
Procedure, shortened: (§5)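 Test article incubated in duplicate with human liver microsomes (0.5 mg/mL protein) in 100 mM potassium phosphate pH 7.4. Started with 1 mM NADPH. Stopped with acetonitrile at 0, 10, 20 and 40 min. LC-MS/MS peak area at 40 min reported as percent of 0 min. No-NADPH control incubated for 40 min.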

[13] = Cytotoxicity against human NCI-ADR-RES cells overexpressing P-gp 1 assessed as inhibition of tumor growth incubated for 72 hrs by luminometry; assay type: functional, cell-based
Procedure, shortened: (§6)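 Cells seeded at 5000 per well in DMEM with 10% serum and left overnight. Compound added from DMSO dilutions (0.4% DMSO final) for 72 h. After 5 min at room temperature, ATPLite two-step lysis and substrate added, 5 min incubation, then luminescence read. Values are the mean of at least two experiments.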

HCT-116 [14] = assay: Cytotoxicity against human HCT116 cells assessed as inhibition of tumor growth incubated for 72 hrs by luminometry; assay type: functional, cell-based; settings: HCT-116, 72 h; procedure, shortened: as §6
Heat shock protein HSP90 [15] = biological target: T1, Heat shock protein HSP90 (Homo sapiens, UniProt P07900+P08238); assay: Inhibition of human HSP90 using BODIPY labelled geldanamycin as substrate by fluorescence polarization assay; assay type: protein assay
Heat shock protein HSP90 [16] = biological target: T1, Heat shock protein HSP90; assay: Inhibition of human HSP90 in HCT116 cells expressing Her2 gene assessed as degradation of Her2 after 4 hrs by luciferase reporter gene assay; assay type: cell-based; settings: hct-116
Procedure, shortened: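 HCT116 cells stably transfected with Her2 kinase domain (aa 641–975) fused to firefly luciferase. Seeded at 10 000 per well in DMEM with 10% serum and left overnight. Compound added from DMSO (0.4% final) for 4 h. Steady-Glo added at room temperature for 5 min, then luminescence read.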

[17] = Oral bioavailability in Swiss nude mouse at 100 mg/kg administered using captisol and phosphate buffer system formulation by LC-ESI-MS/MS method; settings: in vivo
[18] = Lipophilicity, log P of the compound; assay type: physicochemical; settings: octanol/water
HCT-116 [19] = assay: Ratio of IC50 for human NCI-ADR-RES cells overexpressing P-gp1 to IC50 for human HCT116 cells; assay type: functional
[20] = Solubility of compound in phosphate buffer at pH 7.4; assay type: physicochemical
Liver microsomes = assay: as §4; assay type: ADME, Microsome; settings: microsomes, 40 min; procedure, shortened: as §5

| SMILES | fold change (FC) (Mus musculus [1]) | AUC [2] | Cmax [3] | bioavailability [4] | AUC [5] | Cmax [6] | Tmax [7] | AUC [8] | half-life [9] | Vd [10] | CLH (Mus musculus [11]) | remaining at 40 min [12] | IC50 [13] | IC50 (HCT-116 [14]) | IC50 (Heat shock protein HSP90 [15]) | IC50 (Heat shock protein HSP90 [16]) | bioavailability [17] | also measured |
| --- | --- | --- | --- | --- | --- | --- | --- | --- | --- | --- | --- | --- | --- | --- | --- | --- | --- | --- |
| C[C@@H](O)C(=O)N1CCC(CCn2c(Sc3cc4c(cc3Br)OCO4)nc3c(N)ncnc32)CC1 | 24 | 50300 ng·h/mL | 8400 ng/mL | 37% | 2410 ng·h/mL | 1430 ng/mL | 15 min | 1650 ng·h/mL | 36 min | 1.32 L/kg | 1513 mL/h/kg | 58% | 3.3 µM | 640 nM | 0.11 µM | 0.09 µM | > 50% | – |
| Nc1ncnc2c1nc(Sc1cc3c(cc1Br)OC(F)(F)O3)n2CCC1CCN(C=O)CC1 | – | – | – | – | – | – | – | – | – | – | – | 0% | – | – | > 5 µM | – | – | logP [18]: 4.82 |
| C[C@@H](O)C(=O)N1CCC(CCn2c(Sc3cc4c(cc3Br)OCCO4)nc3c(N)ncnc32)CC1 | 3.8 | 32600 ng·h/mL | 9300 ng/mL | 32% | 1960 ng·h/mL | 1180 ng/mL | 60 min | 1530 ng·h/mL | 36 min | 1.35 L/kg | 1639 mL/h/kg | 35% | 9.8 µM | 920 nM | 0.11 µM | 0.069 µM | > 50% | – |
| CC(C)N1CCC(CCn2c(Sc3cc4c(cc3Br)OCO4)nc3c(N)ncnc32)CC1 | – | – | – | – | – | – | – | – | – | – | – | – | 7.25 µM | 2580 nM | 0.9 µM | 0.32 µM | – | Ratio IC50 (HCT-116 [19]): 2 |
| Nc1ncnc2c1nc(Sc1cc3c(cc1Br)OCO3)n2CCC1CCN(C=O)CC1 | 47 | 63900 ng·h/mL | 10900 ng/mL | 35% | 1810 ng·h/mL | 354 ng/mL | 60 min | 1320 ng·h/mL | 30 min | 1.45 L/kg | 1899 mL/h/kg | 17% | 2.8 µM | 430 nM | 0.15 µM | 0.07 µM | > 50% | logP [18]: 3.42 |
| Nc1ncnc2c1nc(Sc1cc3c(cc1Br)OCCO3)n2CCC1CCN(C=O)CC1 | 2.3 | 38000 ng·h/mL | 8540 ng/mL | 30% | 1180 ng·h/mL | 312 ng/mL | 60 min | 967 ng·h/mL | 16.8 min | 1.05 L/kg | 2585 mL/h/kg | 42% | 2.1 µM | 670 nM | 0.06 µM | 0.049 µM | > 50% | – |
| Nc1ncnc2c1nc(Sc1cc3c(cc1Br)OCO3)n2CCC(N)C1CC1 (configuration not stated) | – | – | – | 0.4% | – | – | – | – | – | – | – | 75% | – | – | 0.08 µM | – | – | solubility [20]: > 100 µM |
| Nc1ncnc2c1nc(Sc1cc3c(cc1Br)OCO3)n2CCC1C[C@H]2CC[C@@H](C1)O2 (some centres not stated) | – | – | – | – | – | – | – | – | – | – | – | – | – | – | – | – | – | Stability (Liver microsomes): Unstable |
| Nc1ncnc2c1nc(Sc1cc3occc3cc1Br)n2CCC1CCN(C=O)CC1 | – | – | – | 131% | 4610 ng·h/mL | 2230 ng/mL | 30 min | 880 ng·h/mL | 18 min | 1.06 L/kg | 2841 mL/h/kg | 53% | 1.1 µM | 260 nM | 0.059 µM | 0.048 µM | – | – |
| Nc1ncnc2c1nc(Sc1cc3c(cc1Br)OCO3)n2CCC1CCN(C(=O)CO)CC1 | 18 | 25100 ng·h/mL | 7780 ng/mL | 57% | 1320 ng·h/mL | 588 ng/mL | 15 min | 574 ng·h/mL | 30 min | 3 L/kg | 4359 mL/h/kg | 54% | 2 µM | 380 nM | 0.11 µM | 0.06 µM | > 50% | – |
| CN1[C@@H]2CC[C@H]1CC(CCn1c(Sc3cc4c(cc3Br)OCO4)nc3c(N)ncnc31)C2 (some centres not stated) | – | – | – | – | – | – | – | – | – | – | – | – | – | – | – | – | – | Stability (Liver microsomes): Unstable |
| Nc1ncnc2c1nc(Sc1cc3c(cc1Br)OCCO3)n2CCC1CCN(C(=O)CO)CC1 | 1.7 | 18200 ng·h/mL | 7530 ng/mL | 34% | 702 ng·h/mL | 55 ng/mL | 15 min | 517 ng·h/mL | 51 min | 5.93 L/kg | 4833 mL/h/kg | 45% | 10 µM | 820 nM | 0.09 µM | 0.04 µM | > 50% | – |
| C[C@H](O)C(=O)N1CCC(CCn2c(Sc3cc4c(cc3Br)OCCO4)nc3c(N)ncnc32)CC1 | 3.2 | 40400 ng·h/mL | 11600 ng/mL | 20% | 1190 ng·h/mL | 564 ng/mL | 30 min | 1460 ng·h/mL | 25.8 min | 1.07 L/kg | 1712 mL/h/kg | 45% | 6.5 µM | 470 nM | 0.15 µM | 0.074 µM | > 50% | – |
